Reference: ChEMBL document CHEMBL1154674, “Synthesis and evaluation of three 18F-labeled aminophenylbenzothiazoles as amyloid imaging agents” (J Med Chem, 2009)
Each block holds one compound with its values, some of them ahead of it.

Key:
Type in all cases: ADME, organism-based, Macaca mulatta
[1] = Drug level in normal rhesus monkey thalamus assessed as standard uptake value at 96.3 MBq, iv after 27.5 mins by microPET; conditions: in vivo
[2] = Drug level in normal rhesus monkey cerebellum assessed as standard uptake value at 96.3 MBq, iv after 10 mins by microPET; conditions: in vivo
Method in brief: (§1)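 One normal rhesus monkey, each tracer given iv via the vena saphena (81.2, 96.3 or 109.4 MBq), with 1 day between tracer injections. Dynamic brain μPET over 180 min used frames of 5 × 60 s, 5 × 120 s, 9 × 300 s and 12 × 600 s. Images were reconstructed by filtered back projection with a RAMP filter. Regional time-activity curves were expressed as SUV.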

[3] = Drug level in normal rhesus monkey cerebellum assessed as standard uptake value at 96.3 MBq, iv after 135 mins by microPET; conditions: in vivo, 2.25 h; method in brief: as §1
[4] = Drug level in normal rhesus monkey white matter assessed as standard uptake value at 96.3 MBq, iv after 22.5 mins by microPET; conditions: in vivo, 0.375 h
[5] = Drug level in normal rhesus monkey frontal cortex assessed as standard uptake value at 109.4 MBq, iv after 63 mins by microPET; conditions: in vivo, 1.05 h
[6] = Drug level in normal rhesus monkey pons assessed as standard uptake value at 81.2 MBq, iv after 12 mins by microPET; conditions: in vivo, 0.2 h

SUV [1]: 2.31
SUV [2]: 1.69
SUV [3]: 0.94
SUV [4]: 1.3
Structure (SMILES): CN(C)c1ccc2nc(-c3ccc([18F])cc3)sc2c1

SUV [5]: 4.56
Structure (SMILES): Nc1ccc2nc(-c3ccc([18F])cc3)sc2c1

SUV [6]: 5.701
Structure (SMILES): CNc1ccc2nc(-c3ccc([18F])cc3)sc2c1
